Reference: ChEMBL document CHEMBL4229344 (Eur J Med Chem, 2018)

Tests used:
[1] = biological target: Mitogen-activated protein kinase 13 (Homo sapiens) (UniProt O15264); test: Binding affinity to wild-type human full length p38-delta (M1 to L365 residues) expressed in bacterial expression system assessed as residual binding level at 1 uM by Kinomescan method relative to control
How it was run: (§1)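 KINOMEscan competition binding against 468 purified kinases/mutants, test compound at 1 µM; residual binding relative to control.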

[2] = biological target: Calcium/calmodulin-dependent protein kinase type 1 (Homo sapiens) (UniProt Q14012); test: Binding affinity to wild-type human full length CAMK1 (M1 to L370 residues) expressed in bacterial expression system assessed as residual binding level at 1 uM by Kinomescan method relative to control
Calcium/calmodulin-dependent protein kinase type 1 (Homo sapiens), sequence (Q14012 whole entry, looked up, the tested form may be a part): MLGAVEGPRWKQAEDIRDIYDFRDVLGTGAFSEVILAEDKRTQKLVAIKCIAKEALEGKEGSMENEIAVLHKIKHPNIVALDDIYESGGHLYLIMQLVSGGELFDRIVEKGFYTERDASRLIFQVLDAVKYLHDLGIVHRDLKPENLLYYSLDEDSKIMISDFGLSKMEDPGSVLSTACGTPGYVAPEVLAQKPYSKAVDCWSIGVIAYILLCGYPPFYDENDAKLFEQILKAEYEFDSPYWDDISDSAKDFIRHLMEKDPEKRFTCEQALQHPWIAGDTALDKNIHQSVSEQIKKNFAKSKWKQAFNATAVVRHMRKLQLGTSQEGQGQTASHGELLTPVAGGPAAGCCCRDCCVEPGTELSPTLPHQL
How it was run: (§2)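 Single-concentration (1 μM) competition-binding screen run by KINOMEscan against a panel of 468 purified kinases and mutants. The read-out is the relative binding activity of the test compound to each kinase.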

[3] = biological target: Serine/threonine-protein kinase 38-like (Homo sapiens) (UniProt Q9Y2H1); test: Binding affinity to wild-type human partial length NDR2 (N34 to E447 residues) expressed in bacterial expression system assessed as residual binding level at 1 uM by Kinomescan method relative to control
Serine/threonine-protein kinase 38-like (Homo sapiens), sequence (Q9Y2H1 2-464 limits assumed): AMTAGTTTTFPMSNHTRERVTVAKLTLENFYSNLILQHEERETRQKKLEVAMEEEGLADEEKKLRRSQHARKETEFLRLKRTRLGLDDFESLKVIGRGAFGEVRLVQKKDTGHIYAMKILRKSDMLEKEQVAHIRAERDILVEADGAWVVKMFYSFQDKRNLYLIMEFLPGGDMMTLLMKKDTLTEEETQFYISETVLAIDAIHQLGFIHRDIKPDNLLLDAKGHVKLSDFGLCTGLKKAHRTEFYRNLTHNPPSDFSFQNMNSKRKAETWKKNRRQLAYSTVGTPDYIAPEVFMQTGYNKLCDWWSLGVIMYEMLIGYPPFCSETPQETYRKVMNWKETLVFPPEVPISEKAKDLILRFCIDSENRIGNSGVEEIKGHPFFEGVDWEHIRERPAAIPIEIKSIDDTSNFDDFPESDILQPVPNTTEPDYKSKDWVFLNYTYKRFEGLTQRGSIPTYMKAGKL
How it was run: (§3)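 Kinome-wide competition binding screen against a panel of 468 purified kinases/mutants, with the test compound at a single concentration of 1 μM. Read-out is the relative binding activity of each kinase in the presence of compound.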

[4] = biological target: Megakaryocyte-associated tyrosine-protein kinase (Homo sapiens) (UniProt P42679); test: Binding affinity to wild-type human full length CTK (M43 to P508 residues) expressed in mammalian expression system assessed as residual binding level at 1 uM by Kinomescan method relative to control; how it was run: as §2
[5] = biological target: Tyrosine-protein kinase ZAP-70 (Homo sapiens) (UniProt P43403); test: Binding affinity to wild-type human partial length ZAP70 (D20 to G299 residues) expressed in mammalian expression system assessed as residual binding level at 1 uM by Kinomescan method relative to control
[6] = biological target: Mitogen-activated protein kinase kinase kinase 20 (Homo sapiens) (UniProt Q9NYL2); test: Binding affinity to wild-type human partial length ZAK (M1 to L331 residues) expressed in bacterial expression system assessed as residual binding level at 1 uM by Kinomescan method relative to control
Mitogen-activated protein kinase kinase kinase 20 (Homo sapiens), sequence (Q9NYL2 2-800 limits assumed): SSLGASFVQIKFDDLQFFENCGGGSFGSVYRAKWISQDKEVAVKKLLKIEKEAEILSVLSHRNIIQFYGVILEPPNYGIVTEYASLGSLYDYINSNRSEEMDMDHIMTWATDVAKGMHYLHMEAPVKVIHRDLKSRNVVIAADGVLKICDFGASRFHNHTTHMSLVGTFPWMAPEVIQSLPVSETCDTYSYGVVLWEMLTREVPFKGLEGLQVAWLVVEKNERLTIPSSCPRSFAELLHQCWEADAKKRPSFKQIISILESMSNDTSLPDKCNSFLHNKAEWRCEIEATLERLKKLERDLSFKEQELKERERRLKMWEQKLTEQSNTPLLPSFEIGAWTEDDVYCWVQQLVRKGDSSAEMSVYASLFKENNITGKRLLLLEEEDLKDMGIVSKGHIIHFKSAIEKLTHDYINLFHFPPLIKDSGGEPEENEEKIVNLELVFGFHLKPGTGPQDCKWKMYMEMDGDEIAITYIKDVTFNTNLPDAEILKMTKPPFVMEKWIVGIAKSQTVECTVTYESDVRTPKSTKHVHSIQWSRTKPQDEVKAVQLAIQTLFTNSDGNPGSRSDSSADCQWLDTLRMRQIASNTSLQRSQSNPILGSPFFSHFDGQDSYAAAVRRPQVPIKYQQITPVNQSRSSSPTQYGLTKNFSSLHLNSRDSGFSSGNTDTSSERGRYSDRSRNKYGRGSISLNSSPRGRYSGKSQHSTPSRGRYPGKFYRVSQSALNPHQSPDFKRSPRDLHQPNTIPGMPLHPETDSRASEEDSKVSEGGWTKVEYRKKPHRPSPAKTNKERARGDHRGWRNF

[7] = system: Mast/stem cell growth factor receptor Kit (Homo sapiens), P10721 [A829P]; test: Binding affinity to human partial length KIT A829P mutant (I571 to D952 residues) expressed in mammalian expression system assessed as residual binding level at 1 uM by Kinomescan method relative to control
How it was run: (§4)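 Kinome-wide single-concentration binding screen (KINOMEscan) at 1 μM against a panel of 468 purified kinases and mutants. Read-out is relative binding of each kinase compared with control. Selectivity across the panel was summarised as an S(10) score.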

[8] = biological target: Cyclin-dependent kinase 3 (Homo sapiens) (UniProt Q00526); test: Binding affinity to wild-type human full length CDK3 (M1 to H305 residues) expressed in bacterial expression system assessed as residual binding level at 1 uM by Kinomescan method relative to control; how it was run: as §2
[9] = biological target: Tyrosine-protein kinase SYK (Homo sapiens) (UniProt P43405); test: Binding affinity to wild-type human partial length SYK (D354 to N635 residues) expressed in bacterial expression system assessed as residual binding level at 1 uM by Kinomescan method relative to control
[10] = biological target: Mitogen-activated protein kinase 8 (Homo sapiens) (UniProt P45983); test: Binding affinity to wild-type human full length JNK1 (M1 to Q384 residues) expressed in mammalian expression system assessed as residual binding level at 1 uM by Kinomescan method relative to control; how it was run: as §1
Mitogen-activated protein kinase 8 (Homo sapiens), sequence (P45983 whole entry, the tested form may be a part): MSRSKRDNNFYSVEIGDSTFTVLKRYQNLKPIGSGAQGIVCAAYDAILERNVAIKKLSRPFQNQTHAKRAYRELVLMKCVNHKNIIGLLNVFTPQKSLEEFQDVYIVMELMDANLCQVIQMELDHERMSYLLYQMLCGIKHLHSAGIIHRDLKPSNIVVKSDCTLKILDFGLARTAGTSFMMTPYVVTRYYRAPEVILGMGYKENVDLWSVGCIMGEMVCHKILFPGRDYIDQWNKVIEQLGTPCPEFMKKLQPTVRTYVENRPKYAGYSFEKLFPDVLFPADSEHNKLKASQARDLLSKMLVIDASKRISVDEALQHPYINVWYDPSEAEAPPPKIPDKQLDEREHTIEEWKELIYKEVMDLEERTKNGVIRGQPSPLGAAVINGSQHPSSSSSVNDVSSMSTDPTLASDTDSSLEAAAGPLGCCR

[11] = system: Receptor-type tyrosine-protein kinase FLT3 (Homo sapiens), P36888 [K663Q]; test: Binding affinity to human partial length FLT3 K663Q mutant (V592 to Y969 residues) expressed in bacterial expression system assessed as residual binding level at 1 uM by Kinomescan method relative to control; how it was run: as §4
[12] = biological target: Macrophage colony-stimulating factor 1 receptor (Homo sapiens) (UniProt P07333); test: Binding affinity to wild-type human partial length CSF1R (I564 to S939 residues) expressed in bacterial expression system assessed as residual binding level at 1 uM by Kinomescan method relative to control
Macrophage colony-stimulating factor 1 receptor (Homo sapiens), sequence (P07333 whole entry, the tested form may be a part): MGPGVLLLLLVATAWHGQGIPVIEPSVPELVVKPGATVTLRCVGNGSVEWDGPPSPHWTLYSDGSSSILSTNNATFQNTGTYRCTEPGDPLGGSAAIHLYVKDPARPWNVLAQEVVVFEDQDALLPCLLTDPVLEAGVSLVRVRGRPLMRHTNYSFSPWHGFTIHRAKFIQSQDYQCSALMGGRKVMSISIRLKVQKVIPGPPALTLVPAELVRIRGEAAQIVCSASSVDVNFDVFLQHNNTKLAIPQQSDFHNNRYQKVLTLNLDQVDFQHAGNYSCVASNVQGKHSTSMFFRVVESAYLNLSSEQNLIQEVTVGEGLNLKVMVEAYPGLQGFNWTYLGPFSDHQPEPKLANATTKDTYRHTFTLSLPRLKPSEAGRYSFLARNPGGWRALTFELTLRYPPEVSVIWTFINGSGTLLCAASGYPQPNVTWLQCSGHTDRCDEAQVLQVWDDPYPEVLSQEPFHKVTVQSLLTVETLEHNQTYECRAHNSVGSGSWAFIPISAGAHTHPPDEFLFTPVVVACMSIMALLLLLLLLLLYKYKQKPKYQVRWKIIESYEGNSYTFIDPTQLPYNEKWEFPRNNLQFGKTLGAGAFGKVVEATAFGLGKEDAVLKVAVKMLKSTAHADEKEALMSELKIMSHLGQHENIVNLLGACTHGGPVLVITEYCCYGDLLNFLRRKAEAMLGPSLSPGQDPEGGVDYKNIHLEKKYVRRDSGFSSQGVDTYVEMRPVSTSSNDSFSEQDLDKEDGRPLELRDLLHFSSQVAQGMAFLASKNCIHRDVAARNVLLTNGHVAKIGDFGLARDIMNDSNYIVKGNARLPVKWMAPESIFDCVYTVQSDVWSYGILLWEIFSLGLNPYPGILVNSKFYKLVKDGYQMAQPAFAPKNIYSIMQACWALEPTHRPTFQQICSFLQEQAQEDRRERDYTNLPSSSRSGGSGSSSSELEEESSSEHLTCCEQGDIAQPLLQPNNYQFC

[13] = biological target: RAC-beta serine/threonine-protein kinase (Homo sapiens) (UniProt P31751); test: Binding affinity to wild-type human partial length AKT2 expressed in bacterial expression system assessed as residual binding level at 1 uM by Kinomescan method relative to control
RAC-beta serine/threonine-protein kinase (Homo sapiens), sequence (P31751 whole entry): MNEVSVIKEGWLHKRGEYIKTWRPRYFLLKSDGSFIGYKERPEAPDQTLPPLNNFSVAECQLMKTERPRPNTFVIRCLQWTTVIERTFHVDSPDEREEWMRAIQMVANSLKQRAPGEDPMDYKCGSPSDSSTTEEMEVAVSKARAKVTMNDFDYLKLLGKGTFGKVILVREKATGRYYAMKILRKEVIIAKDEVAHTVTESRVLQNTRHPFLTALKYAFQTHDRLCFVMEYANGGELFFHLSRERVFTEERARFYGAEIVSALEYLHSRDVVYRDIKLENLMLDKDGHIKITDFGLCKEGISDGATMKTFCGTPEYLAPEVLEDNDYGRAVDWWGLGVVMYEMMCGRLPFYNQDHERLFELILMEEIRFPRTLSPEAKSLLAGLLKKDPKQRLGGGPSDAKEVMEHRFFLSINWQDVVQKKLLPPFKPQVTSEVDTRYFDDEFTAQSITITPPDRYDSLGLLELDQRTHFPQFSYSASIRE
How it was run: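 Single-concentration KINOMEscan (DiscoverX) binding screen at 1 μM against a panel of 468 purified kinases and mutants. The read-out is binding relative to control.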

[14] = biological target: Epithelial discoidin domain-containing receptor 1 (Homo sapiens, UniProt Q08345); test: Binding affinity to wild-type human partial length DDR1 (R565 to V876 residues) expressed in bacterial expression system assessed as residual binding level at 1 uM by Kinomescan method relative to control; how it was run: as §3
Epithelial discoidin domain-containing receptor 1, sequence (Q08345 whole entry, the tested form may be a part): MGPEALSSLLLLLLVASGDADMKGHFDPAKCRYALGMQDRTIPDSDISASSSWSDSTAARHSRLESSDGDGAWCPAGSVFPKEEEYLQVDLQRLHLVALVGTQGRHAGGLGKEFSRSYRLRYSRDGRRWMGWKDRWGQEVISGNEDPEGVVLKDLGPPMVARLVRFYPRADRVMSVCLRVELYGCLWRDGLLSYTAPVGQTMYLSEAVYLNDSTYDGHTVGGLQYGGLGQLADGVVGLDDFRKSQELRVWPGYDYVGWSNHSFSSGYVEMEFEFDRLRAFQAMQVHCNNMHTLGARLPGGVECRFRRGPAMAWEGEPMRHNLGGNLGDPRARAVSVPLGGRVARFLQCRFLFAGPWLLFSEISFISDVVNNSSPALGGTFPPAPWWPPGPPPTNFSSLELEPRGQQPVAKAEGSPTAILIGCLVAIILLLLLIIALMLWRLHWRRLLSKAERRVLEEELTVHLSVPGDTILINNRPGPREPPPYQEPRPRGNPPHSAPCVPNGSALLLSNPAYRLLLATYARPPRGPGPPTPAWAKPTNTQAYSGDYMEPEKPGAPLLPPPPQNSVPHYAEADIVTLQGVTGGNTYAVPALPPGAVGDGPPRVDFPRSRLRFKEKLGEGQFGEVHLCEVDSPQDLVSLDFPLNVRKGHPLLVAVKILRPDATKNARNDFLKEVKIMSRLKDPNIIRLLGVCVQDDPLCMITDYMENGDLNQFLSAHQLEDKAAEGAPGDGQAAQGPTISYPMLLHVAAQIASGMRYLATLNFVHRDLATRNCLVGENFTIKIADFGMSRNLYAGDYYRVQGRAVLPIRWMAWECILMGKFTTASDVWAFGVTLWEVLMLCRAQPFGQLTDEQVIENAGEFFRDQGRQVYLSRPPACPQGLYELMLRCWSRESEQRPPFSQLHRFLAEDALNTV

[15] = biological target: Platelet-derived growth factor receptor alpha (Homo sapiens, UniProt P16234); test: Inhibition of PDGF-induced PDGFRalpha autophosphorylation at Y849 residue in human NCI-H1703 cells after 2 hrs in presence of PDGF-AA by Western blot analysis; type: cell-based
[16] = biological target: Serine/threonine-protein kinase Nek10 (Homo sapiens) (UniProt Q6ZWH5); test: Binding affinity to wild-type human partial length NEK10 (L488 to R809 residues) expressed in mammalian expression system assessed as residual binding level at 1 uM by Kinomescan method relative to control
[17] = biological target: Dual specificity mitogen-activated protein kinase kinase 4 (Homo sapiens) (UniProt P45985); test: Binding affinity to wild-type human partial length MEK4 (S84 to D399 residues) expressed in mammalian expression system assessed as residual binding level at 1 uM by Kinomescan method relative to control
[18] = biological target: SRSF protein kinase 3 (Homo sapiens) (UniProt Q9UPE1); test: Binding affinity to wild-type human partial length SRPK3 (P41 to P567 residues) expressed in bacterial expression system assessed as residual binding level at 1 uM by Kinomescan method relative to control
SRSF protein kinase 3 (Homo sapiens), sequence (Q9UPE1 whole entry, the tested form may be a part): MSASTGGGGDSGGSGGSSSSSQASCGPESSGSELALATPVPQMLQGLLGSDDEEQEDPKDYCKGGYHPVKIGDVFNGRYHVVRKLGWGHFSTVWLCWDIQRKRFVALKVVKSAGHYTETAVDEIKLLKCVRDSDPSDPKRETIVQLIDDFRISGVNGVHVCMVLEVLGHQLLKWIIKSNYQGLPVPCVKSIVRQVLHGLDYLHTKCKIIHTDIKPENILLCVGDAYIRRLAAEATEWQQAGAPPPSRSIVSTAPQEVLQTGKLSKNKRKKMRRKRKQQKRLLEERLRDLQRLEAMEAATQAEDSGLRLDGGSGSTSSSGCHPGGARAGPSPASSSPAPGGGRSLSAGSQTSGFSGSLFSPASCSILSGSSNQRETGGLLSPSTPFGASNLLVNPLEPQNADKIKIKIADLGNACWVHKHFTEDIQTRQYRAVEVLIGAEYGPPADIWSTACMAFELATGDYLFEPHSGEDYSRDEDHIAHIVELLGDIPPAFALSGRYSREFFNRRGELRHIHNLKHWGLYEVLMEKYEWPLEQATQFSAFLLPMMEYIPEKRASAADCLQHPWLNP

[19] = system: Receptor-type tyrosine-protein kinase FLT3 (Homo sapiens), P36888 [N841I]; test: Binding affinity to human partial length FLT3 N841I mutant (V592 to Y969 residues) expressed in bacterial expression system assessed as residual binding level at 1 uM by Kinomescan method relative to control; how it was run: as §4
[20] = system: Tyrosine-protein kinase ABL1 (Homo sapiens), P00519 [F317L]; test: Binding affinity to human phosphorylated ABL1 F317L mutant (S229 to K512 residues) expressed in mammalian expression system assessed as residual binding level at 1 uM by Kinomescan method relative to control; how it was run: as §2
[21] = biological target: BDNF/NT-3 growth factors receptor (Homo sapiens) (UniProt Q16620); test: Binding affinity to wild-type human partial length TRKB (Q547 to G838 residues) expressed in mammalian expression system assessed as residual binding level at 1 uM by Kinomescan method relative to control
[22] = biological target: Calcium/calmodulin-dependent protein kinase type II subunit beta (Homo sapiens) (UniProt Q13554); test: Binding affinity to wild-type human partial length CAMK2B (M1 to Q380 residues) expressed in bacterial expression system assessed as residual binding level at 1 uM by Kinomescan method relative to control

Work on Cc1ccc(NC(=O)c2ccc(CN(CCN(C)C)C(=O)c3cccnc3)cc2)cc1Nc1nccc(-c2cccnc2)n1 yielded an Activity [1] of 79%, an Activity [2] of 81% and an Activity [3] of 82%. The Activity [4] was 90%, the Activity [5] was 100% and the Activity [6] was 100%. It also gave an Activity [7] of 81%, an Activity [8] of 85% and an Activity [9] of 96%. It also gave an Activity [10] of 36%, an Activity [11] of 93% and an Activity [12] of 10%. For the same molecule, the Activity [13] was 100%, the Activity [14] was 3.9% and the inhibition [15] was “Dose-dependent effect”. The Activity [16] was 100%, the Activity [17] was 100% and the Activity [18] was 85%. It also gave an Activity [19] of 100%, an Activity [20] of 87% and an Activity [21] of 100%. The Activity [22] was 99%.
